For orientation: IC50 means the concentration that inhibits the measured activity by half.

This note sets out measurements from ChEMBL document CHEMBL3351637 (Eur J Med Chem, 2014).

The nature of data set [1]: Stability of the compound in pH 10.2 borate buffer assessed as compound mean nano particles size at 2 mg/ml by quasi-elastic light scattering method. It counts as physicochemical. The method in brief: (§1)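 Nanoassemblies formed by solvent displacement into water, 10 mM buffers (citrate or acetate pH 4.5, phosphate pH 7.5, borate or carbonate pH 10.2) or 100 mM NaCl, final 2 mg/mL. Mean diameter by quasi-elastic light scattering at 90° and 25°C, on samples diluted 1:20 in water; each value the average of five measurements.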

Data set [2] can be described thus: Stability of the compound assessed as compound mean nano particles size diluted with water at 2 mg/ml measured after 3 months at 5 degC by quasi-elastic light scattering method. The data set is classed as physicochemical. The conditions noted are these: buffer, 2191.5 h. The method in brief: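 Nanoassemblies made by nanoprecipitation in water as 2 mg/mL dispersions, stored at 5°C. Size checked after three months on samples diluted with water, by light scattering.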

The test system of data set [3] is A549. Briefly: Inhibition of microtubule bundle formation in human A549 cells assessed as cell detachment at 200 ug/mL incubated for 1 hr by alpha-tubulin staining based fluorescence microscopy. Summed up:
(§2)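 A549 cells seeded on glass coverslips at 50000 cells/ml, grown 24 h, then exposed 1 h to 200 µg/ml conjugate or parent drug. Fixed and permeabilized in methanol at -20°C for 6 min, blocked in PBS + 5% BSA, stained with anti-α-tubulin (1:500, 1 h, 37°C), Alexa568 secondary and DAPI nuclei, then imaged by fluorescence microscopy at 63x.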

A short description of data set [4]: Stability of the compound in water assessed as compound mean nano particles size at 2 mg/ml by quasi-elastic light scattering method. It counts as physicochemical. The conditions noted are these: buffer. Summed up: as §1
The nature of data set [5]: Stability in human serum at 37 degC assessed as ratio of HPLC area of peaks corresponding to intact compound at time zero at 2 mg/ml measured after 48 hrs. It counts as ADME, cell-free. The conditions noted are these: read-out: Stability.
Data set [6] has as its system MCF7. The experiment in a line: Cytotoxicity against human MCF7 cells after 48 hrs by SRB assay. It counts as functional, cell-based. The settings on record: MCF7, 48 h. Summed up: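 Nanoassemblies diluted in culture medium and added at various concentrations for 48 h at 37°C/5% CO₂. Survival % vs untreated control; run thrice in triplicate; IC50 from dose–effect curves.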

Data set [7] can be described thus: Stability of the compound in pH 10.2 carbonate buffer assessed as compound mean nano particles size at 2 mg/ml by quasi-elastic light scattering method. The data set is classed as physicochemical. Summed up:
as §1

Data set [8] is described as follows: Stability of the compound in presence of 100 mM NaCl assessed as compound mean nano particles size at 2 mg/ml by quasi-elastic light scattering method. The data set is classed as physicochemical. The method in brief: as §1
Data set [9] is described as follows: Stability of the compound in pH 4.5 citrate buffer assessed as compound mean nano particles size at 2 mg/ml by quasi-elastic light scattering method. It counts as physicochemical. The method in brief: as §1
In data set [10] the test system is A549. Briefly: Cytotoxicity against human A549 cells after 48 hrs by SRB assay. It counts as functional, cell-based. The conditions noted are these: A549, 48 h.
A short description of data set [11]: Stability of the compound in pH 4.5 acetate buffer assessed as compound mean nano particles size at 2 mg/ml by quasi-elastic light scattering method. It counts as physicochemical. The method in brief: as §1
For data set [12], the system named is A549. Briefly: Inhibition of microtubule bundle formation in human A549 cells assessed as cell shrinking at 200 ug/mL incubated for 1 hr by alpha-tubulin staining based fluorescence microscopy. The method in brief: as §2
The test system of data set [13] is MCF7. Briefly: Cytotoxicity against human MCF7 cells in presence of 10 mM DTT after 48 hrs by SRB assay. The conditions noted are these: MCF7, 48 h. It counts as functional, cell-based. On the technique in general: Sulforhodamine B stains cellular protein and so reports cell mass.
The test system of data set [14] is A549. Briefly: Binding affinity to microtubule in human A549 cells at 200 ug/mL incubated for 1 hr by alpha-tubulin staining based fluorescence microscopy. It counts as cell-based. The method in brief:
as §2

A short description of data set [15]: Stability of the compound in pH 7.5 phosphate buffer assessed as compound mean nano particles size at 2 mg/ml by quasi-elastic light scattering method. It counts as physicochemical. The method in brief: as §1

The source made the active and inactive calls. The rule behind the calls is not given here. Bounds are passed on as bounds.

Take `CC(=O)O[C@H]1C(=O)[C@@]2(C)[C@H]([C@H](OC(=O)c3ccccc3)[C@]3(O)C[C@H](OC(=O)[C@H](OC(=O)CCCSSCCCC(=O)OCCC/C(C)=C/CC/C(C)=C/CC/C=C(\C)CC/C=C(\C)CCC=C(C)C)[C@@H](NC(=O)c4ccccc4)c4ccccc4)C(C)=C1C3(C)C)[C@]1(OC(C)=O)CO[C@@H]1C[C@@H]2O`: the Stability in data set [1] was 181.7 nm; in data set [2] it was 106.5 nm; in [4], 100.8 nm; in data set [7], 723.3 nm; in data set [8] it was more than 2 um; in data set [9], 462.4 nm. Also, the Stability is more than 2 um in data set [11] and 162.4 nm in [15]. Besides, the inhibition entry in [3] and in data set [12] was “Active” in each case. The remaining at 48 h, 2 mg/ml in [5] came out at 93%. The values for the IC50 in data set [6], in data set [10] and in data set [13] were 60 nM, 490 nM and 3 nM, respectively. Also, in [14], the result was Active.
